Experimental data taken from ChEMBL document CHEMBL1146459, “Production of biologically active taxoids by a callus culture of Taxus cuspidata” (2004).

What was measured:
[1] = Reversal of multidrug resistance in human 2780AD cells assessed as [3H]vincristine accumulation at 0.1 ug/mL after 2 hrs relative to control; type: functional, A2780 ADR
Summary of the method: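 Multidrug-resistant human ovarian cancer 2780AD cells were exposed to taxoids at 0.1, 1 or 10 µg/mL. Radiolabelled vincristine accumulated in the cells was measured as dpm/well, using means of triplicate determinations. Results are expressed as % of vincristine accumulated relative to the control experiment. They were also scored on a seven-level index according to the range of relative accumulation.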

[2] = Reversal of multidrug resistance in human 2780AD cells assessed as [3H]vincristine accumulation at 1 ug/mL after 2 hrs relative to verapamil; type: functional, A2780 ADR
[3] = Reversal of multidrug resistance in human 2780AD cells assessed as [3H]vincristine accumulation at 10 ug/mL after 2 hrs relative to verapamil; type: functional, A2780 ADR
[4] = Growth inhibition of human HBC4 cells after 48 hrs by SRB assay; type: functional; conditions: HBC4, 48 h
MDA-MB-231 = test: Growth inhibition of human MDA-MB-231 cells after 48 hrs by SRB assay; type: functional; conditions: MDA-MB-231, 48 h
SF-268 = test: Growth inhibition of human SF268 cells after 48 hrs by SRB assay; type: functional; conditions: SF-268, 48 h
SF-295 = test: Growth inhibition of human SF295 cells after 48 hrs by SRB assay; type: functional; conditions: SF-295, 48 h
SF-539 = test: Growth inhibition of human SF539 cells after 48 hrs by SRB assay; type: functional; conditions: SF-539, 48 h
SNB-75 = test: Growth inhibition of human SNB75 cells after 48 hrs by SRB assay; type: functional; conditions: SNB-75, 48 h
HT-29 = test: Growth inhibition of human HT-29 cells after 48 hrs by SRB assay; type: functional; conditions: HT-29, 48 h
HCT-15 = test: Growth inhibition of human HCT15 cells after 48 hrs by SRB assay; type: functional; conditions: HCT-15, 48 h
HCT-116 = test: Growth inhibition of human HCT116 cells after 48 hrs by SRB assay; type: functional; conditions: HCT-116, 48 h
A549 = test: Growth inhibition of human A549 cells after 48 hrs by SRB assay; type: functional; conditions: A549, 48 h
DMS-273 = test: Growth inhibition of human DMS273 cells after 48 hrs by SRB assay; type: functional; conditions: DMS-273, 48 h
OVCAR-5 = test: Growth inhibition of human OVCAR5 cells after 48 hrs by SRB assay; type: functional; conditions: OVCAR-5, 48 h
[5] = Growth inhibition of human RXF631L cells after 48 hrs by SRB assay; type: functional; conditions: RXF 631, 48 h
St-4 = test: Growth inhibition of human St-4 cells after 48 hrs by SRB assay; type: functional; conditions: St-4, 48 h
[6] = Growth inhibition of human MKN1 cells after 48 hrs by SRB assay; type: functional; conditions: MKN-1, 48 h
MKN-7 = test: Growth inhibition of human MKN7 cells after 48 hrs by SRB assay; type: functional; conditions: MKN-7, 48 h
MKN-45 = test: Growth inhibition of human MKN45 cells after 48 hrs by SRB assay; type: functional; conditions: MKN-45, 48 h
DU-145 = test: Growth inhibition of human DU145 cells after 48 hrs by SRB assay; type: functional; conditions: DU-145, 48 h
PC-3 = test: Growth inhibition of human PC3 cells after 48 hrs by SRB assay; type: functional; conditions: PC-3, 48 h
[7] = read-out: LC50 (the source's name)
[8] = read-out: pLC50 (the source's name) (converted)

Q: Which Activity [1] does the source give for `C=C1[C@@H](OC(C)=O)CC[C@@]2(C)C[C@H](OC(C)=O)C3=C(C)C[C@H](OC(=O)C(C)CC)[C@@H]([C@@H](OC(C)=O)[C@H]12)C3(C)C` (stereo partly specified) here?
A: 111%

Q: What about the Activity [2] of the same compound?
A: 123%

Q: What about the Activity [3] of the same compound?
A: 132%

Q: What about the GI50 ([4]; read-out: GI50) of the same compound?
A: 72 µM

Q: What about the CC50 [4, 7] of the same compound?
A: > 100 µM

Q: And the TGI ([4]; read-out: TGI)?
A: > 100 µM

Q: And the GI50 ([4]; read-out: pGI50 (converted))?
A: 72.4 µM

Q: And the CC50 [4, 8]?
A: 100 µM

Q: And the TGI ([4]; read-out: pTGI (converted))?
A: 100 µM

Q: What about the GI50 (MDA-MB-231; read-out: GI50) of the same compound?
A: 18 µM

Q: And the CC50 (MDA-MB-231; [7])?
A: > 100 µM

Q: What about the TGI (MDA-MB-231; read-out: TGI) of the same compound?
A: > 100 µM

Q: What about the GI50 (MDA-MB-231; read-out: pGI50 (converted)) of the same compound?
A: 18.2 µM

Q: What about the TGI (MDA-MB-231; read-out: pTGI (converted)) of the same compound?
A: 100 µM

Q: And the GI50 (SF-268; read-out: GI50)?
A: 74 µM

Q: And the CC50 (SF-268; [7])?
A: > 100 µM

Q: And the TGI (SF-268; read-out: TGI)?
A: > 100 µM

Q: And the GI50 (SF-268; read-out: pGI50 (converted))?
A: 74.1 µM

Q: And the CC50 (SF-268; [8])?
A: 100 µM

Q: And the TGI (SF-268; read-out: pTGI (converted))?
A: 100 µM

Q: What about the GI50 (SF-295; read-out: GI50) of the same compound?
A: 21 µM

Q: And the CC50 (SF-295; [7])?
A: > 100 µM

Q: What about the TGI (SF-295; read-out: TGI) of the same compound?
A: > 100 µM

Q: And the GI50 (SF-295; read-out: pGI50 (converted))?
A: 21.4 µM

Q: What about the TGI (SF-295; read-out: pTGI (converted)) of the same compound?
A: 100 µM

Q: What about the GI50 (SF-539; read-out: GI50) of the same compound?
A: 45 µM

Q: What about the CC50 (SF-539; [7]) of the same compound?
A: > 100 µM

Q: And the TGI (SF-539; read-out: TGI)?
A: > 100 µM

Q: What about the GI50 (SF-539; read-out: pGI50 (converted)) of the same compound?
A: 44.7 µM

Q: And the CC50 (SF-539; [8])?
A: 100 µM

Q: What about the TGI (SF-539; read-out: pTGI (converted)) of the same compound?
A: 100 µM

Q: What about the CC50 (SNB-75; [7]) of the same compound?
A: > 100 µM

Q: And the TGI (SNB-75; read-out: TGI)?
A: 55 µM

Q: What about the GI50 (SNB-75; read-out: pGI50 (converted)) of the same compound?
A: 8.91 µM

Q: And the CC50 (SNB-75; [8])?
A: 100 µM

Q: What about the TGI (SNB-75; read-out: pTGI (converted)) of the same compound?
A: 55 µM

Q: What about the GI50 (HT-29; read-out: GI50) of the same compound?
A: 28 µM

Q: What about the CC50 (HT-29; [7]) of the same compound?
A: > 100 µM

Q: And the TGI (HT-29; read-out: TGI)?
A: > 100 µM

Q: And the GI50 (HT-29; read-out: pGI50 (converted))?
A: 27.5 µM

Q: What about the CC50 (HT-29; read-out: pLC50 (converted)) of the same compound?
A: > 100 µM

Q: What about the TGI (HT-29; read-out: pTGI (converted)) of the same compound?
A: 100 µM

Q: And the GI50 (HCT-15; read-out: GI50)?
A: 32 µM

Q: What about the CC50 (HCT-15; [7]) of the same compound?
A: > 100 µM

Q: And the TGI (HCT-15; read-out: TGI)?
A: > 100 µM

Q: What about the GI50 (HCT-15; read-out: pGI50 (converted)) of the same compound?
A: 32.4 µM

Q: And the CC50 (HCT-15; read-out: pLC50 (converted))?
A: > 100 µM

Q: What about the TGI (HCT-15; read-out: pTGI (converted)) of the same compound?
A: 100 µM

Q: And the GI50 (HCT-116; read-out: GI50)?
A: 30 µM

Q: What about the CC50 (HCT-116; [7]) of the same compound?
A: > 100 µM

Q: What about the TGI (HCT-116; read-out: TGI) of the same compound?
A: > 100 µM

Q: What about the GI50 (HCT-116; read-out: pGI50 (converted)) of the same compound?
A: 30.2 µM

Q: And the CC50 (HCT-116; [8])?
A: 100 µM

Q: What about the TGI (HCT-116; read-out: pTGI (converted)) of the same compound?
A: 100 µM

Q: What about the GI50 (A549; read-out: GI50) of the same compound?
A: 30 µM

Q: What about the CC50 (A549; [7]) of the same compound?
A: > 100 µM

Q: And the TGI (A549; read-out: TGI)?
A: > 100 µM

Q: And the GI50 (A549; read-out: pGI50 (converted))?
A: 30.2 µM

Q: What about the CC50 (A549; [8]) of the same compound?
A: 100 µM

Q: And the TGI (A549; read-out: pTGI (converted))?
A: 100 µM

Q: And the GI50 (DMS-273; read-out: GI50)?
A: 22 µM

Q: And the CC50 (DMS-273; [7])?
A: > 100 µM

Q: And the TGI (DMS-273; read-out: TGI)?
A: > 100 µM

Q: And the GI50 (DMS-273; read-out: pGI50 (converted))?
A: 22.4 µM

Q: And the CC50 (DMS-273; [8])?
A: 100 µM

Q: And the TGI (DMS-273; read-out: pTGI (converted))?
A: 100 µM

Q: What about the GI50 (OVCAR-5; read-out: GI50) of the same compound?
A: 48 µM

Q: And the CC50 (OVCAR-5; [7])?
A: > 100 µM

Q: And the TGI (OVCAR-5; read-out: TGI)?
A: > 100 µM

Q: What about the GI50 (OVCAR-5; read-out: pGI50 (converted)) of the same compound?
A: 47.9 µM

Q: What about the TGI (OVCAR-5; read-out: pTGI (converted)) of the same compound?
A: 100 µM

Q: And the GI50 ([5]; read-out: GI50)?
A: 25 µM

Q: And the CC50 [5, 7]?
A: > 100 µM

Q: And the TGI ([5]; read-out: TGI)?
A: > 100 µM

Q: What about the GI50 ([5]; read-out: pGI50 (converted)) of the same compound?
A: 24.5 µM

Q: What about the CC50 [5, 8] of the same compound?
A: 100 µM

Q: What about the TGI ([5]; read-out: pTGI (converted)) of the same compound?
A: 100 µM

Q: And the GI50 (St-4; read-out: GI50)?
A: 33 µM

Q: What about the CC50 (St-4; [7]) of the same compound?
A: > 100 µM

Q: And the TGI (St-4; read-out: TGI)?
A: > 100 µM

Q: And the GI50 (St-4; read-out: pGI50 (converted))?
A: 33.1 µM

Q: And the CC50 (St-4; [8])?
A: 100 µM

Q: And the TGI (St-4; read-out: pTGI (converted))?
A: 100 µM

Q: And the GI50 ([6]; read-out: GI50)?
A: 49 µM

Q: And the CC50 [6, 7]?
A: > 100 µM

Q: And the TGI ([6]; read-out: TGI)?
A: > 100 µM

Q: And the GI50 ([6]; read-out: pGI50 (converted))?
A: 49 µM

Q: And the TGI ([6]; read-out: pTGI (converted))?
A: 100 µM

Q: And the GI50 (MKN-7; read-out: GI50)?
A: 18 µM

Q: And the CC50 (MKN-7; [7])?
A: > 100 µM

Q: And the TGI (MKN-7; read-out: TGI)?
A: 93 µM

Q: And the GI50 (MKN-7; read-out: pGI50 (converted))?
A: 18.2 µM

Q: And the CC50 (MKN-7; [8])?
A: 100 µM

Q: What about the TGI (MKN-7; read-out: pTGI (converted)) of the same compound?
A: 93.3 µM

Q: And the GI50 (MKN-45; read-out: GI50)?
A: 27 µM

Q: What about the CC50 (MKN-45; [7]) of the same compound?
A: > 100 µM

Q: And the TGI (MKN-45; read-out: TGI)?
A: > 100 µM

Q: And the GI50 (MKN-45; read-out: pGI50 (converted))?
A: 26.9 µM

Q: What about the CC50 (MKN-45; [8]) of the same compound?
A: 100 µM

Q: What about the TGI (MKN-45; read-out: pTGI (converted)) of the same compound?
A: 100 µM

Q: And the GI50 (DU-145; read-out: GI50)?
A: 33 µM

Q: And the CC50 (DU-145; [7])?
A: > 100 µM

Q: What about the TGI (DU-145; read-out: TGI) of the same compound?
A: > 100 µM

Q: And the GI50 (DU-145; read-out: pGI50 (converted))?
A: 32.4 µM

Q: And the CC50 (DU-145; [8])?
A: 100 µM

Q: What about the TGI (DU-145; read-out: pTGI (converted)) of the same compound?
A: 100 µM

Q: What about the GI50 (PC-3; read-out: GI50) of the same compound?
A: 20 µM

Q: What about the CC50 (PC-3; [7]) of the same compound?
A: > 100 µM

Q: What about the TGI (PC-3; read-out: TGI) of the same compound?
A: > 100 µM

Q: What about the GI50 (PC-3; read-out: pGI50 (converted)) of the same compound?
A: 20 µM

Q: And the TGI (PC-3; read-out: pTGI (converted))?
A: 100 µM
